pIC50: −log10 of the molar value. Blank lines part the entries; values can stand above or below the molecule they belong to.
Columns and labels:
[1] = biological target: T1, CYP17 (steroid 17-alpha-hydroxylase/17,20 lyase) (Homo sapiens, UniProt P05093); experiment: (§1) Inhibition of human CYP17 expressed in Escherichia coli coexpressing NADPH reductase at 2 uM
T1 sequence (P05093 whole entry): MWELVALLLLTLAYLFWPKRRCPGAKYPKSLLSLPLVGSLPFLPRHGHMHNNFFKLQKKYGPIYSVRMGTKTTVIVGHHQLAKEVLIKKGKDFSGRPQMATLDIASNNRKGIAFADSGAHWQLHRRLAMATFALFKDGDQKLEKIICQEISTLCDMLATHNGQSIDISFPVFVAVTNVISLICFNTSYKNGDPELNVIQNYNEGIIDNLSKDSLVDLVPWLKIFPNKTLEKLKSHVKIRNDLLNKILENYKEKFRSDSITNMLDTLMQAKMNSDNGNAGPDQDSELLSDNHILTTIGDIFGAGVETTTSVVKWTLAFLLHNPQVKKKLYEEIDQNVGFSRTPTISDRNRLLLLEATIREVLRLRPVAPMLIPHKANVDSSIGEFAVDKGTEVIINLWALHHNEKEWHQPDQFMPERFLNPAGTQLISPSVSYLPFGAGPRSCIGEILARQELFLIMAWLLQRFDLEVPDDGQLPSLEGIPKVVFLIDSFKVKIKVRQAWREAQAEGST
In short: (§2)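 Enzyme: 50,000g sediment from homogenized, fractionally centrifuged E. coli coexpressing human CYP17 and NADPH-P450 reductase. Substrate: progesterone, 25 µM. Values are means of at least three experiments, with deviations within 5%.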

[2] = biological target: T2, Aromatase (Homo sapiens, UniProt P11511); experiment: Inhibition of human aromatase at 36 uM
T2 sequence (P11511 whole entry): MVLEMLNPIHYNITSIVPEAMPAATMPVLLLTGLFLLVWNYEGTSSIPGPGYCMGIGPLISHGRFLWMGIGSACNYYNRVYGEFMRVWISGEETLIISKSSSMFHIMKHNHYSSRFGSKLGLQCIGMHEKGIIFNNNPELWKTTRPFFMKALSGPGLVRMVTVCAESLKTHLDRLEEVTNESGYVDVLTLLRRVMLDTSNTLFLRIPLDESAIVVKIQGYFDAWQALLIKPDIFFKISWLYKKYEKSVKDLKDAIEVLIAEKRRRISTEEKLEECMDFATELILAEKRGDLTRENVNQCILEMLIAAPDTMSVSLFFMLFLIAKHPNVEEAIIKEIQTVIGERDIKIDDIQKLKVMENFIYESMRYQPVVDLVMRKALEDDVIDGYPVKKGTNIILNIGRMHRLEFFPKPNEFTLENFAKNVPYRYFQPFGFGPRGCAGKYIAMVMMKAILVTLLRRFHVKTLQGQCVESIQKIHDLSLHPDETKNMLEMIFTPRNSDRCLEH
In short: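 Aromatase source: microsomal fraction of fresh human term placenta. Substrate: [1β,2β-³H]testosterone, 500 nM. Read-out: tritiated water released on aromatization (³H₂O method). Values are means of at least three experiments, with deviations within 5%.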

[3] = biological target: T2, Aromatase; experiment: Inhibition of human aromatase
[4] = biological target: T3, Steroid 17-alpha-hydroxylase/17,20 lyase (Homo sapiens, UniProt P05093); experiment: as §1; details: 2 µM; in short: as §2
T3 sequence (P05093 whole entry): T1 sequence (P05093 whole entry)

inhibition at 2 µM [1]: 4%
inhibition at 36 µM [2]: 3.3%
SMILES: CC(C)(C)c1ccc(CN(Cc2ccc(Cl)cc2Cl)n2cnnc2)cc1

inhibition at 2 µM [1]: 21.1%
pIC50 [3]: 4.77
SMILES: Clc1ccc(CN(CC/C=C/c2ccccc2)n2cncn2)c(Cl)c1

inhibition at 2 µM [1]: 12.4%
pIC50 [3]: 5.30
SMILES: CC(C)(C)c1ccc(CN(CC/C=C/c2ccccc2)n2cncn2)cc1

inhibition at 2 µM [1]: 13%
pIC50 [3]: 5.34
SMILES: CC(C)(C)c1ccc(CN(Cc2cccc3ccccc23)n2ccnc2)cc1

inhibition at 2 µM [1]: 11.3%
pIC50 [3]: 5.40
SMILES: Clc1ccc(CN(Cc2cccc3ccccc23)n2ccnc2)c(Cl)c1

inhibition at 2 µM [1]: 6.03%
inhibition at 36 µM [2]: 19.8%
SMILES: CC(C)(C)c1ccc(CN(Cc2ccc(-c3ccccc3)cc2)n2cncn2)cc1

inhibition at 2 µM [1]: 18.2%
pIC50 [3]: 5.91
SMILES: Clc1ccc(CC(Cc2ccc(-c3ccccc3)cc2)n2ccnc2)c(Cl)c1 (stereo unspecified)

inhibition at 2 µM [1]: 16.1%
inhibition at 36 µM [2]: 5.9%
SMILES: C(=C\c1ccccc1)/CCN(Cc1ccc(-c2ccccc2)cc1)n1cnnc1

Activity [4]: Not Active
inhibition at 36 µM [2]: 24.9%
SMILES: Clc1ccc(CN(Cc2cccc3ccccc23)n2cncn2)c(Cl)c1

inhibition at 2 µM [1]: 25.8%
pIC50 [3]: 5.44
SMILES: Clc1ccc(CN(Cc2ccc(-c3ccccc3)cc2)n2ccnc2)c(Cl)c1

inhibition at 2 µM [1]: 15.9%
inhibition at 36 µM [2]: 8.8%
SMILES: CC(C)(C)c1ccc(CN(Cc2ccc(-c3ccccc3)cc2)n2cnnc2)cc1

inhibition at 2 µM [1]: 13.1%
SMILES: Clc1ccc(CN(Cc2ccc(-c3ccccc3)cc2)n2cnnc2)c(Cl)c1

inhibition at 2 µM [1]: 13.6%
pIC50 [3]: 5.93
SMILES: Clc1ccc(CN(Cc2ccc(-c3ccccc3)cc2)n2ccnc2)cc1

inhibition at 2 µM [1]: 22.4%
SMILES: CC(C)(C)c1ccc(CN(Cc2cccc3ccccc23)n2cnnc2)cc1

Activity [4]: Not Active
inhibition at 36 µM [2]: 10.6%
SMILES: Clc1ccc(CN(CC/C=C/c2ccccc2)n2cnnc2)c(Cl)c1

inhibition at 2 µM [1]: 19.9%
inhibition at 36 µM [2]: 38.3%
SMILES: CC(C)(C)c1ccc(CN(CC/C=C/c2ccccc2)n2cnnc2)cc1

Activity [4]: Not Active
pIC50 [3]: 6.46
SMILES: Fc1ccc(CN(Cc2ccc(-c3ccccc3)cc2)n2ccnc2)c(F)c1

inhibition at 2 µM [1]: 43.3%
pIC50 [3]: 5.82
SMILES: CC(C)(C)c1ccc(CN(Cc2ccc(Cl)cc2Cl)n2ccnc2)cc1

inhibition at 2 µM [1]: 3.33%
inhibition at 36 µM [2]: 36%
SMILES: CC(C)(C)c1ccc(CN(Cc2ccc(Cl)cc2Cl)n2cncn2)cc1

inhibition at 2 µM [1]: 4.07%
pIC50 [3]: 5.60
SMILES: Clc1ccc(CN(Cc2cccc3ccsc23)n2ccnc2)c(Cl)c1

Activity [4]: Not Active
pIC50 [3]: 5.67
SMILES: CC(C)(C)c1ccc(CN(Cc2ccc(-c3ccccc3)cc2)n2ccnc2)cc1

inhibition at 2 µM [1]: 56.2%
pIC50 [3]: 6.49
SMILES: Clc1ccc(CN(Cc2ccc(Cl)s2)n2ccnc2)c(Cl)c1

Activity [4]: Not Active
pIC50 [3]: 5.03
SMILES: CC(C)(C)c1ccc(CN(Cc2cccs2)n2cncn2)cc1

inhibition at 2 µM [1]: 29.4%
pIC50 [3]: 6.52
SMILES: Clc1ccccc1CN(Cc1ccc(-c2ccccc2)cc1)n1ccnc1

inhibition at 2 µM [1]: 3.13%
inhibition at 36 µM [2]: 14.6%
SMILES: CC(C)(C)c1ccc(CN(Cc2cccc3ccccc23)n2cncn2)cc1

inhibition at 2 µM [1]: 4.43%
inhibition at 36 µM [2]: 8.8%
SMILES: Clc1ccc(CN(Cc2cccc3ccccc23)n2cnnc2)c(Cl)c1

Activity [4]: Not Active
inhibition at 36 µM [2]: 30.7%
SMILES: CC(C)(C)c1ccc(CN(Cc2cccs2)n2cnnc2)cc1

inhibition at 2 µM [1]: 10.7%
pIC50 [3]: 6.24
SMILES: CC(C)(C)c1ccc(CN(Cc2cccs2)n2ccnc2)cc1

inhibition at 2 µM [1]: 9.2%
inhibition at 36 µM [2]: 27.6%
SMILES: Clc1ccc(CN(Cc2ccc(-c3ccccc3)cc2)n2cncn2)c(Cl)c1

The remaining lines, values behind:

SMILES: c1ccc(CN(Cc2cccc3ccsc23)n2ccnc2)cc1
inhibition at 2 µM [1]: 5.25%
pIC50 [3]: 5.00

SMILES: Clc1ccc(CC(Cc2ccc(-c3ccccc3)cc2)n2ccnc2)s1 (stereo unspecified)
inhibition at 2 µM [1]: 25.7%
pIC50 [3]: 5.97

SMILES: Clc1ccc(CN(Cc2ccccc2)n2ccnc2)s1
inhibition at 2 µM [1]: 7.3%
pIC50 [3]: 5.97

SMILES: Clc1ccc(CN(Cc2ccc(-c3ccccc3)cc2)n2ccnc2)s1
inhibition at 2 µM [1]: 23.6%
pIC50 [3]: 5.98

SMILES: Cc1ccccc1CC(Cc1ccc(-c2ccccc2)cc1)n1ccnc1 (stereo unspecified)
inhibition at 2 µM [1]: 25%
pIC50 [3]: 5.98

SMILES: Clc1ccccc1CC(Cc1ccc(-c2ccccc2)cc1)n1ccnc1 (stereo unspecified)
inhibition at 2 µM [1]: 22.6%
pIC50 [3]: 5.96

SMILES: Fc1ccccc1CC(Cc1ccc(-c2ccccc2)cc1)n1ccnc1 (stereo unspecified)
Activity [4]: Not Active
pIC50 [3]: 5.86

SMILES: Fc1ccc(CC(Cc2ccc(-c3ccccc3)cc2)n2ccnc2)c(F)c1 (stereo unspecified)
inhibition at 2 µM [1]: 17.7%
pIC50 [3]: 6.59

SMILES: C(=C\c1ccccc1)/CCN(Cc1cccc2ccccc12)n1cnnc1
inhibition at 2 µM [1]: 6.1%
inhibition at 36 µM [2]: 14.8%

SMILES: Fc1ccccc1CN(Cc1ccc(-c2ccccc2)cc1)n1ccnc1
Activity [4]: Not Active
pIC50 [3]: 6.34

SMILES: Cc1ccc(CN(Cc2ccc(-c3ccccc3)cc2)n2ccnc2)cc1
inhibition at 2 µM [1]: 29.1%
pIC50 [3]: 5.66

SMILES: C(=C\c1ccccc1)/CCN(Cc1ccc(-c2ccccc2)cc1)n1cncn1
inhibition at 2 µM [1]: 12.4%
inhibition at 36 µM [2]: 31.4%

SMILES: COc1ccc(CC(Cc2ccc(-c3ccccc3)cc2)n2ccnc2)cc1 (stereo unspecified)
inhibition at 2 µM [1]: 38.8%
pIC50 [3]: 5.77

SMILES: c1ccc(CN(Cc2ccc(-c3ccccc3)cc2)n2ccnc2)cc1
Activity [4]: Not Active
pIC50 [3]: 5.92

SMILES: Cc1ccccc1CN(Cc1ccc(-c2ccccc2)cc1)n1ccnc1
inhibition at 2 µM [1]: 20.6%
pIC50 [3]: 5.53

SMILES: C(=C\c1ccccc1)/CCN(Cc1cccc2ccccc12)n1cncn1
inhibition at 2 µM [1]: 15.5%
pIC50 [3]: 4.88

SMILES: CC(C)(C)c1ccc(CC(Cc2ccc(-c3ccccc3)cc2)n2ccnc2)cc1 (stereo unspecified)
Activity [4]: Not Active
pIC50 [3]: 6.00

SMILES: Fc1ccc(CN(Cc2ccc(-c3ccccc3)cc2)n2ccnc2)cc1
inhibition at 2 µM [1]: 13.9%
pIC50 [3]: 6.72

SMILES: COc1ccccc1CN(Cc1ccc(-c2ccccc2)cc1)n1ccnc1
inhibition at 2 µM [1]: 42.9%
pIC50 [3]: 5.82

SMILES: COc1ccc(CN(Cc2ccc(-c3ccccc3)cc2)n2ccnc2)cc1
inhibition at 2 µM [1]: 21.7%
pIC50 [3]: 5.82

SMILES: c1ccc(CC(Cc2ccc(-c3ccccc3)cc2)n2ccnc2)cc1 (stereo unspecified)
inhibition at 2 µM [1]: 17.1%
pIC50 [3]: 6.02

SMILES: Clc1ccc(CC(Cc2ccccc2)n2ccnc2)s1 (stereo unspecified)
inhibition at 2 µM [1]: 7.97%
pIC50 [3]: 6.06

SMILES: COc1ccccc1CC(Cc1ccc(-c2ccccc2)cc1)n1ccnc1 (stereo unspecified)
inhibition at 2 µM [1]: 30.2%
pIC50 [3]: 6.29

SMILES: Cc1ccc(CC(Cc2ccc(-c3ccccc3)cc2)n2ccnc2)cc1 (stereo unspecified)
inhibition at 2 µM [1]: 32.8%
pIC50 [3]: 5.88

SMILES: Fc1ccc(CC(Cc2ccc(-c3ccccc3)cc2)n2ccnc2)cc1 (stereo unspecified)
inhibition at 2 µM [1]: 15.8%
pIC50 [3]: 6.96
